According to ChEMBL document CHEMBL4373711, “Development of 3,5-Dinitrophenyl-Containing 1,2,4-Triazoles and Their Trifluoromethyl Analogues as Highly Efficient Antitubercular Agents Inhibiting Decaprenylphosphoryl-β-d-ribofuranose 2'-Oxidase” (J Med Chem, 2019):
In brackets after ≈: the same amount, converted by molar mass. Activity calls are given as the source filed them. The rule behind the calls is not given here.

What was measured:
[1] = tested on: Mycobacterium tuberculosis; assay: Antimycobacterial activity against XDR Mycobacterium tuberculosis Praha 131 after 14 days; format: functional; details: Praha 131, 336 h
In short: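 M. tuberculosis strains (H37Rv and clinical MDR/XDR isolates) tested by microdilution in Šula's semisynthetic medium. Compounds were dissolved in DMSO and tested at 32 to 0.03 µM in twofold steps. Inoculum was a 1.0 McFarland suspension diluted 10-3. Plates were incubated at 37 °C and read at 14 and 21 days.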

[2] = target: T1, Decaprenylphosphoryl-beta-D-ribose oxidase (Mycobacterium tuberculosis (strain ATCC 25618 / H37Rv)) (UniProt P9WJF1); assay: Inhibition of DprE1 in Mycobacterium tuberculosis H37Rv assessed as accumulation of trehalose dimycolates at 100 times MIC measured after 24 hrs in presence of [14C]-acetate by TLC-based autoradiography
T1 sequence (whole entry): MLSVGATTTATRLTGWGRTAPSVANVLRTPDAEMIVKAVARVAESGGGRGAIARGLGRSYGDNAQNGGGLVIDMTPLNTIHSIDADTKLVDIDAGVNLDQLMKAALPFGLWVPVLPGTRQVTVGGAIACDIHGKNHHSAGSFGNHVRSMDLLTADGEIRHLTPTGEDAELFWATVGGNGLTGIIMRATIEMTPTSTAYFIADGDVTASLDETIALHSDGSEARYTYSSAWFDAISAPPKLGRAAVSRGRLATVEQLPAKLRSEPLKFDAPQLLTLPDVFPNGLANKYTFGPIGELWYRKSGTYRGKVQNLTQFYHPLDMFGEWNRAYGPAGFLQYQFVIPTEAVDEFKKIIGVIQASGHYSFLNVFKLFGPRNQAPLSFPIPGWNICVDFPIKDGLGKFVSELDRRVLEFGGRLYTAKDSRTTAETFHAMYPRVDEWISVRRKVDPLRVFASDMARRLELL
In short: (§1)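 M. tuberculosis H37Rv cultures were exposed to compound at final 10× or 100× MIC, or to DMSO, together with [14C]-acetate at 1 µCi/ml final. After 24 h, lipids were extracted in CHCl3/CH3OH (2:1) for 2 h at 65 °C and given two Folch washes. Extracts were run on TLC in CHCl3/CH3OH/H2O (20:4:0.5), then autoradiographed for 7 days at -80 °C.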

[3] = target: T1, Decaprenylphosphoryl-beta-D-ribose oxidase (Mycobacterium tuberculosis (strain ATCC 25618 / H37Rv)); assay: Inhibition of DprE1 in Mycobacterium tuberculosis H37Rv assessed as accumulation of trehalose monomycolates at 10 times MIC measured after 24 hrs in presence of [14C]-acetate by TLC-based autoradiography; in short: as §1
[4] = target: T2, Decaprenylphosphoryl-beta-D-ribose oxidase (Mycobacterium smegmatis (strain ATCC 700084 / mc(2)155)) (UniProt A0R607); assay: Inhibition of DprE1 in Mycolicibacterium smegmatis MC2 155 lysate assessed as reduction in epimerization of P[14C]RPP to DP[14C]A at 700 uM measured after 1.5 hrs in presence of NADH by TLC-based autoradiography; format: subcellular
T2 sequence (whole entry): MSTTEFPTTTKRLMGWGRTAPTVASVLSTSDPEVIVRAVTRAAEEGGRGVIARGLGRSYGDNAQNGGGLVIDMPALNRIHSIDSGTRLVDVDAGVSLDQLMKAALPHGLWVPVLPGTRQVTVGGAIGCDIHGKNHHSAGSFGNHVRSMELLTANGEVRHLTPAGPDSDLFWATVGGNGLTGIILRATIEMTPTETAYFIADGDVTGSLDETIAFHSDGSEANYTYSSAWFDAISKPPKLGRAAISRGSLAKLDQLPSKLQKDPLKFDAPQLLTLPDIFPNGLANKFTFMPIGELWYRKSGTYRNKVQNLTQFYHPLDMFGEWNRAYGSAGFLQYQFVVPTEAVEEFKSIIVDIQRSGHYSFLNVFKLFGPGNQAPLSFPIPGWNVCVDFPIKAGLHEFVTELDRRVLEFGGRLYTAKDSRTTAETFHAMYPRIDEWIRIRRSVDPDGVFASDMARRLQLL
In short: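 Cell-free DPA synthesis used a membrane/cell-envelope fraction (430 µg), spun at 100 000 × g, from sonicated M. smegmatis mc2155. The fraction was incubated 1.5 h with 15,000 dpm P[14C]RPP and NADH. BTZ was used at 70 µM and test compounds at 700 µM final, both added from DMSO stocks. Lipids were extracted, 25% was resolved by TLC, and autoradiography ran 8 days at -80 °C.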

Mycobacterium kansasii [5] = assay: Antimycobacterial activity against Mycobacterium kansasii 6509/96 after 14 days; format: functional; details: 6509/96, 336 h
In short: (§2)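 Microdilution in Šula's semisynthetic medium; compounds in DMSO at 32–0.03 µM. Inoculum from 1.0 McFarland suspension diluted 10-4. […] Isoniazid and rifampicin as reference drugs.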

Mycobacterium kansasii [6] = assay: Antimycobacterial activity against Mycobacterium kansasii 6509/96 after 7 days; format: functional; details: 6509/96, 168 h; in short: as §2
Klebsiella pneumoniae = assay: Antibacterial activity against Klebsiella pneumoniae at highest concentration measured after 24 to 48 hrs by alamar blue dye based broth microdilution assay; format: functional, organism-based
Mycobacterium kansasii [7] = assay: Antimycobacterial activity against Mycobacterium kansasii 6509/96 after 21 days; format: functional; details: 6509/96, 504 h; in short: as §2
[8] = target: T1, Decaprenylphosphoryl-beta-D-ribose oxidase (Mycobacterium tuberculosis (strain ATCC 25618 / H37Rv)); assay: Inhibition of DprE1 in Mycobacterium tuberculosis H37Rv assessed as accumulation of trehalose monomycolates at 100 times MIC measured after 24 hrs in presence of [14C]-acetate by TLC-based autoradiography; in short: as §1
HepG2 = assay: Cytotoxicity against human HepG2 cells assessed as reduction in cell viability after 48 hrs by CellTiter 96 aqueous one solution assay; format: cell-based; details: HepG2, 48 h
[9] = Cytotoxicity against human A431 cells assessed as cell viability at 30 uM after 48 hrs by CellTiter 96 aqueous one solution assay relative to control; format: cell-based, A-431; details: read-out: Activity
In short: (§3)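 HepG2 (DMEM, 10% FBS, 1 mM pyruvate) or A431 (DMEM, 10% FBS) seeded 10,000 cells/well, 24 h at 37 °C, 5% CO2, then 30 µM compound for 48 h. MTS reagent 60 min, absorbance 490 nm, background subtracted; 0.1% DMSO vehicle = 100%, 10% SDS = 0% viability.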

[10] = Cytotoxicity against human HepG2 cells assessed as cell viability at 30 uM after 48 hrs by CellTiter 96 aqueous one solution assay relative to control; format: cell-based; details: read-out: Activity; in short: as §3
A-431 = assay: Cytotoxicity against human A431 cells assessed as reduction in cell viability after 48 hrs by CellTiter 96 aqueous one solution assay; format: cell-based; details: A-431, 48 h
[11] = Selectivity index, ratio of IC50 for human HepG2 cells to MIC>99 for antimycobacterial activity against Mycobacterium kansasii CNCTC My 235/80 after 21 days; format: toxicity; details: read-out: Selectivity Index
[12] = Selectivity index, ratio of IC50 for human HepG2 cells to MIC>99 for antimycobacterial activity against Mycobacterium tuberculosis H37Rv CNCTC My 331/88 after 21 days; format: toxicity; details: read-out: Selectivity Index
In short: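 SI from HepG2 IC50 and M. tuberculosis MIC. HepG2 cells: DMEM + 10% FBS + 1 mM pyruvate, 10,000/well, 48 h treatment, 0.1% DMSO and 10% SDS controls, MTS absorbance at 490 nm.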

[13] = Selectivity index, ratio of IC50 for human A431 cells to MIC>99 for antimycobacterial activity against Mycobacterium kansasii 6509/96 after 21 days; format: toxicity; details: read-out: Selectivity Index

## CCCCCCn1c(SCc2cc([N+](=O)[O-])cc([N+](=O)[O-])c2)nnc1-c1ccccc1
[1]
  MIC99: 2 µM (≈ 0.883 µg/mL)
[2]
  inhibition: inactive
[3]
  inhibition: inactive
[4]
  DprE1 inhibition (active/not active): inactive
Mycobacterium kansasii [5]
  MIC99: 2 µM (≈ 0.883 µg/mL)
Mycobacterium kansasii [6]
  MIC99: 1 µM (≈ 0.442 µg/mL)
Klebsiella pneumoniae
  Activity: inactive
Mycobacterium kansasii [7]
  MIC99: 2 µM (≈ 0.883 µg/mL)
[8]
  inhibition: inactive

## COc1ccc(CSc2nnc(-c3cc([N+](=O)[O-])cc([N+](=O)[O-])c3)n2Cc2ccccc2)cc1
[1]
  MIC99: 0.03 µM (≈ 0.0143 µg/mL)
HepG2
  IC50: > 30 µM
[9]
  viability at 48 h, 30 µM: 92%
[2]
  inhibition: Active
[10]
  viability at 48 h, 30 µM: 104%
[3]
  inhibition: inactive
[4]
  DprE1 inhibition (active/not active): Active
Mycobacterium kansasii [5]
  MIC99: 0.03 µM (≈ 0.0143 µg/mL)
Mycobacterium kansasii [6]
  MIC99: 0.03 µM (≈ 0.0143 µg/mL)
Klebsiella pneumoniae
  Activity: inactive
Mycobacterium kansasii [7]
  MIC99: 0.03 µM (≈ 0.0143 µg/mL)
[8]
  inhibition: Active
A-431
  IC50: > 30 µM

## O=[N+]([O-])c1cc(-c2nnc(SCc3ccccc3)n2Cc2ccccc2)cc([N+](=O)[O-])c1
[1]
  MIC99: 0.03 µM (≈ 0.0134 µg/mL)
HepG2
  IC50: > 30 µM
[9]
  viability at 48 h, 30 µM: 111%
[2]
  inhibition: Active
[10]
  viability at 48 h, 30 µM: 106%
[3]
  inhibition: inactive
[4]
  DprE1 inhibition (active/not active): Active
Mycobacterium kansasii [5]
  MIC99: 0.03 µM (≈ 0.0134 µg/mL)
Mycobacterium kansasii [6]
  MIC99: 0.03 µM (≈ 0.0134 µg/mL)
Klebsiella pneumoniae
  Activity: inactive
Mycobacterium kansasii [7]
  MIC99: 0.03 µM (≈ 0.0134 µg/mL)
[8]
  inhibition: Active
A-431
  IC50: > 30 µM

## O=[N+]([O-])c1cc(-c2nnc(SCc3ccccc3)n2Cc2ccccc2)cc(C(F)(F)F)c1
[1]
  MIC99: 0.06 µM (≈ 0.0282 µg/mL)
HepG2
  IC50: 21.5 µM
[9]
  viability at 48 h, 30 µM: 37%
[10]
  viability at 48 h, 30 µM: 18%
[3]
  inhibition: Active
[11]
  selectivity ratio at 504 h: > 100
[12]
  selectivity ratio at 504 h: > 100
[13]
  selectivity ratio at 504 h: > 100
[4]
  DprE1 inhibition (active/not active): Active
Mycobacterium kansasii [5]
  MIC99: 0.03 µM (≈ 0.0141 µg/mL)
Mycobacterium kansasii [6]
  MIC99: 0.03 µM (≈ 0.0141 µg/mL)
Klebsiella pneumoniae
  Activity: inactive
Mycobacterium kansasii [7]
  MIC99: 0.03 µM (≈ 0.0141 µg/mL)
A-431
  IC50: 10.1 µM

## COc1ccc(CSc2nnc(-c3cc([N+](=O)[O-])cc(C(F)(F)F)c3)n2Cc2ccccc2)cc1
[1]
  MIC99: 0.5 µM (≈ 0.25 µg/mL)
HepG2
  IC50: > 30 µM
[9]
  viability at 48 h, 30 µM: 74%
[10]
  viability at 48 h, 30 µM: 86%
[3]
  inhibition: Active
[4]
  DprE1 inhibition (active/not active): Active
Mycobacterium kansasii [5]
  MIC99: 1 µM (≈ 0.501 µg/mL)
Mycobacterium kansasii [6]
  MIC99: 0.5 µM (≈ 0.25 µg/mL)
Klebsiella pneumoniae
  Activity: inactive
Mycobacterium kansasii [7]
  MIC99: 1 µM (≈ 0.501 µg/mL)
A-431
  IC50: > 30 µM

## COc1ccc(Cn2c(SCc3cc([N+](=O)[O-])cc([N+](=O)[O-])c3)nnc2-c2ccccc2)cc1
[1]
  MIC99: 2 µM (≈ 0.955 µg/mL)
HepG2
  IC50: > 30 µM
[9]
  viability at 48 h, 30 µM: 127%
[2]
  inhibition: inactive
[10]
  viability at 48 h, 30 µM: 133%
[3]
  inhibition: inactive
[4]
  DprE1 inhibition (active/not active): inactive
Klebsiella pneumoniae
  Activity: inactive
[8]
  inhibition: inactive
A-431
  IC50: > 30 µM
